Data from ChEMBL document CHEMBL4229530, “5-Adamantan thiadiazole-based thiazolidinones as antimicrobial agents. Design, synthesis, molecular docking and evaluation” (2018).
Converted amounts (≈) assume the structure as drawn.

Tests used:
[1] = tested on: Enterobacter cloacae; experiment: Antibacterial activity against Enterobacter cloacae after 24 hrs by INT dye based microdilution assay; type: functional
In short: (§1)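 Broth microdilution in tryptic soy broth: overnight bacterial culture adjusted to 1×10^5 CFU/mL, 1.0×10^4 CFU per well; compounds dissolved in 5% DMSO, tested at 0.001-1.0 mg/ml; 24 h at 37°C. Streptomycin and ampicillin as positive controls, 5% DMSO as negative control; duplicate, repeated three times.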

[2] = tested on: Trichoderma viride; experiment: Antifungal activity against Trichoderma viride IAM 5061 after 72 hrs by serial dilution assay; type: functional; details: IAM 5061, 72 h
In short: (§2)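 Modified microdilution: fungal spores washed off malt agar with sterile 0.85% saline plus 0.1% Tween 80, adjusted to about 1.0×10^5 per 100 µL well. Compounds in 5% DMSO (0.001-1.0 mg/ml) in malt broth; 72 h at 28°C on rotary shaker (160 rpm). MIC is lowest concentration without visible growth under binocular microscope. Bifonazole and ketoconazole controls (1-3500 µg/mL); three independent experiments in duplicate.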

[3] = tested on: Pseudomonas aeruginosa; experiment: Antibacterial activity against Pseudomonas aeruginosa ATCC 27853 after 24 hrs by INT dye based microdilution assay; type: functional; details: ATCC 27853, 24 h; in short: as §1
[4] = tested on: Pseudomonas aeruginosa; experiment: Antibacterial activity against drug-resistant Pseudomonas aeruginosa after 24 hrs by INT dye based microdilution assay; type: functional
In short: (§3)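 Broth microdilution in tryptic soy broth. Overnight culture adjusted to 1×10^5 CFU/mL, giving 1.0×10^4 CFU per well. Compounds dissolved in 5% DMSO and tested at 0.001-1.0 mg/ml. Plates incubated 24 h at 37°C. INT (0.2 mg/mL) then added, with 30 min at 37°C. Duplicate, repeated three times.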

[5] = tested on: Staphylococcus aureus; experiment: Antibacterial activity against Staphylococcus aureus ATCC 6538 after 24 hrs by INT dye based microdilution assay; type: functional; details: ATCC 6538, 24 h; in short: as §1
[6] = tested on: Aspergillus fumigatus; experiment: Antifungal activity against Aspergillus fumigatus isolate 1022 after 72 hrs by serial dilution assay; type: functional; details: isolate 1022, 72 h; in short: as §2
[7] = tested on: Aspergillus versicolor; experiment: Antifungal activity against Aspergillus versicolor ATCC 11730 after 72 hrs by serial dilution assay; type: functional; details: ATCC 11730, 72 h; in short: as §2
[8] = tested on: Staphylococcus aureus; experiment: Antibacterial activity against methicillin-resistant Staphylococcus aureus after 24 hrs by INT dye based microdilution assay; type: functional; in short: as §3
[9] = tested on: Listeria monocytogenes; experiment: Antibacterial activity against Listeria monocytogenes NCTC 7973 after 24 hrs by INT dye based microdilution assay; type: functional; details: NCTC 7973, 24 h; in short: as §1
[10] = tested on: Micrococcus flavus; experiment: Antibacterial activity against Micrococcus flavus ATCC 10240 after 24 hrs by INT dye based microdilution assay; type: functional; details: ATCC 10240, 24 h; in short: as §1
[11] = tested on: Escherichia coli; experiment: Antibacterial activity against drug-resistant Escherichia coli after 24 hrs by INT dye based microdilution assay; type: functional; in short: as §3
[12] = tested on: Salmonella typhimurium; experiment: Antibacterial activity against Salmonella typhimurium ATCC 13311 after 24 hrs by INT dye based microdilution assay; type: functional, Salmonella enterica subsp. enterica serovar Typhimurium; details: Salmonella enterica, ATCC 13311, 24 h; in short: as §1
[13] = tested on: Aspergillus ochraceus; experiment: Antifungal activity against Aspergillus ochraceus ATCC 12066 after 72 hrs by serial dilution assay; type: functional; details: ATCC 12066, 72 h; in short: as §2
[14] = tested on: Penicillium ochrochloron; experiment: Antifungal activity against Penicillium ochrochloron ATCC 9112 after 72 hrs by serial dilution assay; type: functional; details: ATCC 9112, 72 h; in short: as §2
[15] = tested on: Penicillium verrucosum; experiment: Antifungal activity against Penicillium cyclopium var verucosum after 72 hrs by serial dilution assay; type: functional; in short: as §2
[16] = tested on: Bacillus cereus; experiment: Antibacterial activity against Bacillus cereus after 24 hrs by INT dye based microdilution assay; type: functional; in short: as §1
[17] = tested on: Aspergillus niger; experiment: Antifungal activity against Aspergillus niger ATCC 6275 after 72 hrs by serial dilution assay; type: functional; details: ATCC 6275, 72 h; in short: as §2
[18] = tested on: Talaromyces funiculosus; experiment: Antifungal activity against Penicillium funiculosum ATCC 36839 after 72 hrs by serial dilution assay; type: functional; details: ATCC 36839, 72 h; in short: as §2
[19] = tested on: Escherichia coli; experiment: Antibacterial activity against Escherichia coli ATCC 35210 after 24 hrs by INT dye based microdilution assay; type: functional; details: ATCC 35210, 24 h; in short: as §1

Compound: O=C1N/C(=N\c2nnc(C34CC5CC(CC(C5)C3)C4)s2)S/C1=C/c1ccc([N+](=O)[O-])cc1
- MIC [1]: 18 µM (≈ 8.42 µg/mL)
- MIC [2]: 6 µM (≈ 2.81 µg/mL)
- MIC [3]: 22 µM (≈ 10.3 µg/mL)
- MIC [4]: 8 µM (≈ 3.74 µg/mL)
- MIC [5]: 0.0165 µM (≈ 0.00772 µg/mL)
- MIC [6]: 8 µM (≈ 3.74 µg/mL)
- MIC [7]: 8 µM (≈ 3.74 µg/mL)
- MIC [8]: 0.008 µM (≈ 0.00374 µg/mL)
- MIC [9]: 33 µM (≈ 15.4 µg/mL)
- MIC [10]: 22 µM (≈ 10.3 µg/mL)
- MIC [11]: 0.006 µM (≈ 0.00281 µg/mL)
- MIC [12]: 16.5 µM (≈ 7.72 µg/mL)
- MIC [13]: 12.3 µM (≈ 5.75 µg/mL)
- MIC [14]: 8 µM (≈ 3.74 µg/mL)
- MIC [15]: 0.0165 µM (≈ 0.00772 µg/mL)
- MIC [16]: 16.5 µM (≈ 7.72 µg/mL)
- MIC [17]: 16.5 µM (≈ 7.72 µg/mL)
- MIC [18]: 12.3 µM (≈ 5.75 µg/mL)
- MIC [19]: 0.022 µM (≈ 0.0103 µg/mL)

Compound: O=C1N/C(=N\c2nnc(C34CC5CC(CC(C5)C3)C4)s2)S/C1=C/c1ccccc1
- MIC [1]: 94.7 µM (≈ 40 µg/mL)
- MIC [2]: 47.5 µM (≈ 20.1 µg/mL)
- MIC [3]: 94.7 µM (≈ 40 µg/mL)
- MIC [4]: 47.3 µM (≈ 20 µg/mL)
- MIC [5]: 0.0473 µM (≈ 0.02 µg/mL)
- MIC [6]: 47.5 µM (≈ 20.1 µg/mL)
- MIC [7]: 95 µM (≈ 40.1 µg/mL)
- MIC [8]: 0.0473 µM (≈ 0.02 µg/mL)
- MIC [9]: 94.7 µM (≈ 40 µg/mL)
- MIC [10]: 94.7 µM (≈ 40 µg/mL)
- MIC [11]: 0.0236 µM (≈ 0.00997 µg/mL)
- MIC [12]: 23.6 µM (≈ 9.97 µg/mL)
- MIC [13]: 47.5 µM (≈ 20.1 µg/mL)
- MIC [14]: 47.5 µM (≈ 20.1 µg/mL)
- MIC [15]: 0.095 µM (≈ 0.0401 µg/mL)
- MIC [16]: 94.7 µM (≈ 40 µg/mL)
- MIC [17]: 95 µM (≈ 40.1 µg/mL)
- MIC [18]: 47.5 µM (≈ 20.1 µg/mL)
- MIC [19]: 0.0947 µM (≈ 0.04 µg/mL)

Compound: O=C1N/C(=N\c2nnc(C34CC5CC(CC(C5)C3)C4)s2)S/C1=C/c1c(F)cccc1F
- MIC [1]: 21.8 µM (≈ 10 µg/mL)
- MIC [2]: 393 µM (≈ 180 µg/mL)
- MIC [3]: 43.6 µM (≈ 20 µg/mL)
- MIC [4]: 393 µM (≈ 180 µg/mL)
- MIC [5]: 0.0436 µM (≈ 0.02 µg/mL)
- MIC [6]: 393 µM (≈ 180 µg/mL)
- MIC [7]: 393 µM (≈ 180 µg/mL)
- MIC [8]: 0.393 µM (≈ 0.18 µg/mL)
- MIC [9]: 21.8 µM (≈ 10 µg/mL)
- MIC [10]: 43.6 µM (≈ 20 µg/mL)
- MIC [11]: 0.393 µM (≈ 0.18 µg/mL)
- MIC [12]: 43.6 µM (≈ 20 µg/mL)
- MIC [13]: 393 µM (≈ 180 µg/mL)
- MIC [14]: 393 µM (≈ 180 µg/mL)
- MIC [15]: 0.393 µM (≈ 0.18 µg/mL)
- MIC [16]: 43.6 µM (≈ 20 µg/mL)
- MIC [17]: 393 µM (≈ 180 µg/mL)
- MIC [18]: 393 µM (≈ 180 µg/mL)
- MIC [19]: 0.0436 µM (≈ 0.02 µg/mL)

Compound: CN(C)c1ccc(/C=C2/S/C(=N/c3nnc(C45CC6CC(CC(C6)C4)C5)s3)NC2=O)cc1
- MIC [1]: 139 µM (≈ 64.8 µg/mL)
- MIC [2]: 301 µM (≈ 140 µg/mL)
- MIC [3]: 69.5 µM (≈ 32.4 µg/mL)
- MIC [4]: 150 µM (≈ 70.1 µg/mL)
- MIC [5]: 0.139 µM (≈ 0.0648 µg/mL)
- MIC [6]: 301 µM (≈ 140 µg/mL)
- MIC [7]: 150 µM (≈ 69.8 µg/mL)
- MIC [8]: 0.15 µM (≈ 0.0701 µg/mL)
- MIC [9]: 69.5 µM (≈ 32.4 µg/mL)
- MIC [10]: 139 µM (≈ 64.8 µg/mL)
- MIC [11]: 0.0751 µM (≈ 0.035 µg/mL)
- MIC [12]: 69.5 µM (≈ 32.4 µg/mL)
- MIC [13]: 150 µM (≈ 69.8 µg/mL)
- MIC [14]: 150 µM (≈ 69.8 µg/mL)
- MIC [15]: 0.301 µM (≈ 0.14 µg/mL)
- MIC [16]: 139 µM (≈ 64.8 µg/mL)
- MIC [17]: 150 µM (≈ 69.8 µg/mL)
- MIC [18]: 150 µM (≈ 69.8 µg/mL)
- MIC [19]: 0.139 µM (≈ 0.0648 µg/mL)

Compound: O=C1N/C(=N\c2nnc(C34CC5CC(CC(C5)C3)C4)s2)S/C1=C/c1ccccc1[N+](=O)[O-]
- MIC [1]: 32.2 µM (≈ 15.1 µg/mL)
- MIC [2]: 321 µM (≈ 150 µg/mL)
- MIC [3]: 32.2 µM (≈ 15.1 µg/mL)
- MIC [4]: 175 µM (≈ 81.8 µg/mL)
- MIC [5]: 0.0322 µM (≈ 0.0151 µg/mL)
- MIC [6]: 321 µM (≈ 150 µg/mL)
- MIC [7]: 321 µM (≈ 150 µg/mL)
- MIC [8]: 0.175 µM (≈ 0.0818 µg/mL)
- MIC [9]: 32.2 µM (≈ 15.1 µg/mL)
- MIC [10]: 32.2 µM (≈ 15.1 µg/mL)
- MIC [11]: 0.175 µM (≈ 0.0818 µg/mL)
- MIC [12]: 32.2 µM (≈ 15.1 µg/mL)
- MIC [13]: 321 µM (≈ 150 µg/mL)
- MIC [14]: 321 µM (≈ 150 µg/mL)
- MIC [15]: 0.321 µM (≈ 0.15 µg/mL)
- MIC [16]: 32.2 µM (≈ 15.1 µg/mL)
- MIC [17]: 482 µM (≈ 225 µg/mL)
- MIC [18]: 482 µM (≈ 225 µg/mL)
- MIC [19]: 0.0322 µM (≈ 0.0151 µg/mL)

Compound: O=C1N/C(=N\c2nnc(C34CC5CC(CC(C5)C3)C4)s2)S/C1=C/c1ccc(Cl)cc1Cl
- MIC [1]: 163 µM (≈ 80.1 µg/mL)
- MIC [2]: 81.4 µM (≈ 40 µg/mL)
- MIC [3]: 163 µM (≈ 80.1 µg/mL)
- MIC [4]: 163 µM (≈ 80 µg/mL)
- MIC [5]: 0.0203 µM (≈ 0.00998 µg/mL)
- MIC [6]: 81.4 µM (≈ 40 µg/mL)
- MIC [7]: 163 µM (≈ 80.1 µg/mL)
- MIC [8]: 0.0814 µM (≈ 0.04 µg/mL)
- MIC [9]: 163 µM (≈ 80.1 µg/mL)
- MIC [10]: 163 µM (≈ 80.1 µg/mL)
- MIC [11]: 0.0203 µM (≈ 0.00998 µg/mL)
- MIC [12]: 81.5 µM (≈ 40.1 µg/mL)
- MIC [13]: 81.4 µM (≈ 40 µg/mL)
- MIC [14]: 163 µM (≈ 80.1 µg/mL)
- MIC [15]: 0.0814 µM (≈ 0.04 µg/mL)
- MIC [16]: 163 µM (≈ 80.1 µg/mL)
- MIC [17]: 81.4 µM (≈ 40 µg/mL)
- MIC [18]: 163 µM (≈ 80.1 µg/mL)
- MIC [19]: 0.163 µM (≈ 0.0801 µg/mL)
